# Bioassay records as filed in PubChem BioAssay.
# MsrA act – activates bovine MsrA enzyme; activation, % at 10.6 µM; actives 0.3% (n = 360,000); purified bovine MsrA, absorbance read-out; in the data active = activation above about 7.5%
# MsrA inhibitor – bovine MsrA inhibition. AID 651718. actives 0.75% (n = 360,000). purified bovine MsrA, absorbance read-out. inhibition, % at 15.5 µM; in the data active = inhibition above about 4.5%
# ARFGAP1 inhibitor – inhibits rat ARF GTPase activating protein 1; AID 651572; Arfgap1-stimulated ARF1 GTP hydrolysis, GDP FP detection; actives 0.26% (n = 360,000); inhibition, % at 16.5 µM; Q62848;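 active = inhibition above a per-plate limit, mean inhibition of low control wells plus 3 SD, cut at about 25% in these data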
#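 System: truncated rat Arfgap1 GAP domain / Medium: HEPES-based buffer, pH 7.5 / Also added: N-terminally truncated human ARF1-GTP substrate / Incubation: enzyme reaction 120 min at 25 °C after 20 min preincubation / Measured by: FP of antibody-bound GDP Alexa 633 tracer, ex 620/em 688 nm / Replicates: singlicate, each compound tested once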
# sPLA2-III inh – Blocks human group III sPLA2 activity; Q9NZ20; QFRET BODIPY PC-A2 liposome hydrolysis, fluorescence; inhibition, % at 12.2 µM; actives 0.56% (n = 370,000); AID 743126;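 active = inhibition above mean plus 3 SD of compounds lying within the high and low control bounds, cut at about 19% in these data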
# ASAP1 GAP inh – ASAP1 ArfGAP inhibition; ASAP1-stimulated ARF1 GTP hydrolysis, GDP FP detection; inhibition, % at 16.5 µM; actives 0.19% (n = 360,000); AID 624377; in the data active = inhibition above about 25%
# NR1D1 modulator – Rev-erb alpha (human) modulation. P20393. Rev-erbα–FITC-DNA binding, fluorescence polarization, 90 min. activity, % at 10 µM. actives 0.79% (n = 370,000);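 active = activity above about 14%, limit read from the data; passing the limit was not always enough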
# Target sequence (P20393 whole entry, looked up): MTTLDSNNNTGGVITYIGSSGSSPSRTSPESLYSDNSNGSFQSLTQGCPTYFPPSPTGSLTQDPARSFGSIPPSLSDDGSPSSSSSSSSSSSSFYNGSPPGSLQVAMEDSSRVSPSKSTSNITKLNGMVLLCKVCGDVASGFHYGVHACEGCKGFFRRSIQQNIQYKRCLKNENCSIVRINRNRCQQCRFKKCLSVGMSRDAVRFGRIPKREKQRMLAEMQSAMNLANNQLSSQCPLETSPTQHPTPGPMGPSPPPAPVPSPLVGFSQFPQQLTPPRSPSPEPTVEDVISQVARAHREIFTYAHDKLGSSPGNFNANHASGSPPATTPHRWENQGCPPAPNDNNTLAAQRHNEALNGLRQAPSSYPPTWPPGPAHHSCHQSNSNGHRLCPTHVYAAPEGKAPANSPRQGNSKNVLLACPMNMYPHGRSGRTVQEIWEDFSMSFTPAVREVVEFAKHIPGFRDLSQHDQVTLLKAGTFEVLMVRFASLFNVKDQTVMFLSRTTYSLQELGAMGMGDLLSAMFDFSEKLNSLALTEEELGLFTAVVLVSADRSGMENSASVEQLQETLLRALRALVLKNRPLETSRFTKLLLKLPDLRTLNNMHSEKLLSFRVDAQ
# NR1D1 mod conf – confirmation of modulators of human Rev-erb alpha DNA binding; Rev-erb alpha FITC-DNA binding, fluorescence polarization, 90 min; activation, % at 25 µM; actives 61% (n = 3,000); shares compounds with NR1D1 modulator; AID 1259319;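 active = activation at or above a set limit, or at least 3 SD above the negative control mean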
# RORg DNA counter – counter-screen for Rev-erb alpha modulators: RORgamma DNA binding; AID 1259320; actives 8% (n = 910); purified RORgamma protein-FITC-DNA binding, fluorescence polarization; IC50, µM; shares compounds with NR1D1 modulator;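 active = Compounds whose fitted half-maximal concentration for disrupting protein-DNA binding is below 10 micromolar; the record names Rev-erb in its text, so the target is in doubt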
# Numbers stand for hits; 0 = inactive; - = no result given. A selection: hits, their analogues and other compounds. The true share with any hit is near 2.7%.
SMILES,MsrA act,MsrA inhibitor,ARFGAP1 inhibitor,sPLA2-III inh,ASAP1 GAP inh,NR1D1 modulator,NR1D1 mod conf,others
CCOC(=O)c1sc(NC(=O)c2ccccc2OC)nc1C,0,0,0,0,0,40,23,
O=c1c2cc3cccnc3nc2ncn1Cc1cccs1,-,-,-,0,-,0,-,
CCCCNC(=O)C[C@H]1C[C@@]2(C(=O)OC)C(=C[C@H](C(C)C)O[C@@H]2C2CC2)N(Cc2cccc3ccccc23)C1=O,-,-,-,0,-,0,-,
CCN(CC(=O)Nc1ccccc1C(F)(F)F)C(=O)CCc1nc2sc3c(c2c(=O)[nH]1)CCCC3,0,0,0,0,0,20,0,
CCc1ccc(N2CN(Cc3cccnc3)CNC2=S)cc1,0,0,0,0,0,0,-,
Cc1ccnc(NS(=O)(=O)c2ccc(NC(=O)c3cc(-c4ccc(Br)cc4)nc4ccccc34)cc2)n1,0,0,0,0,0,39,17,
COc1ccc2c(COC(=O)c3n[nH]c4ccccc34)cc(=O)oc2c1,0,0,0,0,0,59,34,RORg DNA counter=0
Nc1ncnc2c1ncn2[C@@H]1O[C@H](C(=O)Nc2ccc(Oc3ccccc3)nc2)[C@@H](O)[C@H]1O,0,0,0,0,0,0,-,
COc1ccc(OC)c(Nc2nc(-c3ccccc3O)nc3ccccc23)c1,0,0,0,0,0,327,224,RORg DNA counter=0
CCOC(=O)c1sc(NC(=O)c2cc3ccccc3o2)nc1C,0,0,0,0,0,30,0,
COc1ccccc1N/C(N)=N/c1nc(CSc2ccc(C)cc2)cc(=O)[nH]1,0,0,0,0,0,31,34,RORg DNA counter=0
CC1=C[C@]2(C[N+](Cc3ccccc3)=C(N)N2)n2c(=O)n(-c3ccccc3)c(=O)n2C1,-,-,-,0,-,0,-,
CC(C)COc1ccc(C(=O)Nc2scc(-c3ccc(Cl)cc3Cl)c2C(N)=O)cc1,0,0,0,0,0,31,29,
c1csc(-c2nc(-c3ccc(-c4ccon4)s3)no2)c1,0,0,0,0,0,21,0,
CCN1/C(=C/c2ccc3cc(C)ccc3[n+]2CC)Sc2cc(C)c(C)cc21,0,0,0,0,0,20,22,
COc1ccc(/C=N/NC(=O)c2cc(OC)c(OC)c(OC)c2)cc1CN1CCc2cc(OC)c(OC)cc2C1C (stereo not drawn),0,0,0,0,0,0,-,
COc1cccc(/C=C2\CC3(OC(=O)c4cccc(F)c4)CCCN2C3)c1 (stereo not drawn),-,-,-,0,-,0,-,
COC(=O)C1CN(C2CCCC2)CCS(=O)(=O)N1Cc1ccc(F)cc1 (stereo not drawn),-,-,-,0,-,0,-,
Cn1c(=O)n(Cc2ccccc2)c(=O)c2c1nc1n2CCCN1Cc1ccccc1,0,0,0,0,0,0,-,
O=C(NC(=S)NNC(=O)c1ccco1)c1ccc(F)cc1,0,0,0,0,0,0,-,
CCOC(=O)c1sc(NC(=O)CN2C(=O)NC3(CCC(C)CC3)C2=O)c(C(=O)OCC)c1C (stereo not drawn),0,0,0,0,0,36,20,
Cc1cc(C(=O)N2CCN(S(C)(=O)=O)CC2)sc1-c1ccccc1,0,0,0,0,0,41,35,
O=C(Nc1ccccc1F)C1CCCN1S(=O)(=O)c1cccc2nsnc12 (stereo not drawn),0,0,0,0,0,0,-,
CC(=O)OCC1OC(n2c3c(cc(C#N)c2=S)CCCC3)C(OC(C)=O)C(OC(C)=O)C1OC(C)=O (stereo not drawn),0,0,0,0,0,0,-,
COC(=O)C1CN(Cc2ccc(Cl)cc2)CCS(=O)(=O)N1Cc1cn(Cc2ccccc2)nn1 (stereo not drawn),-,-,-,0,-,0,-,
SMILES,MsrA act,MsrA inhibitor,ARFGAP1 inhibitor,sPLA2-III inh,ASAP1 GAP inh,NR1D1 modulator,NR1D1 mod conf,others
CCOC(=O)c1c(-c2cccs2)csc1NC(C)=O,0,0,0,0,0,0,-,
CCN1/C(=C/c2ccc3cc(C)ccc3[n+]2CC)Sc2ccccc21,0,0,0,0,0,111,101,RORg DNA counter=0
C/C(N)=C(/C#N)C(=O)CSc1nc2ccccc2c(=O)n1-c1ccc(C)c(Cl)c1,0,0,0,0,0,78,31,RORg DNA counter=0
COc1cc2c(cc1OC)CN(C(=O)CSc1nc(N)c(C#N)cc1C#N)CC2,0,-,-,-,-,37,47,RORg DNA counter=0
CCCCOc1cccc(C2C(C(=O)c3ccc(C)o3)=C(O)C(=O)N2c2nnc(C)s2)c1 (stereo not drawn),0,0,0,0,0,18,18,
O=C(NC(CC1=CCCCC1)c1ccc2ccccc2c1)C(F)(F)F (stereo not drawn),-,0,0,0,0,0,-,
N#Cc1ccc(-c2ccccc2)nc1SCC(=O)c1cccc(Cl)c1,0,0,0,0,0,38,18,
CC(C)c1ccc(-c2c(C#N)c(N)nc(SCC(=O)N3CCCCCC3)c2C#N)cc1,-,0,0,0,0,52,0,
CCCNC(=O)C1(C)CCCN(Cc2ccc(-n3ccnc3)cc2)C1 (stereo not drawn),0,0,0,0,0,0,-,
O=C(Nc1ccccc1)Nc1ccccn1,0,0,0,0,0,0,-,
CC(C)CN1CN2Cc3cc(F)ccc3C2CS1(=O)=O (stereo not drawn),-,-,-,0,-,0,-,
O=C(OC12CCCN(C1)/C(=C/c1ccc(Cl)cc1)C2)c1cccc(F)c1 (stereo not drawn),-,-,-,0,-,0,-,
Cc1cc(C)c(S(=O)(=O)NC2CCN(Cc3ccccc3)CC2)c(C)c1,0,0,0,0,0,0,-,
O=C(c1cccc(Oc2ccccc2)c1)N1CCC(Oc2cccnc2)CC1,-,-,-,0,-,0,-,
O=C(NCCOc1ccccc1)c1ccc2c(c1)S(=O)(=O)c1cc(Cl)ccc1C2=O,0,0,0,0,0,23,0,
CCN1C(=O)/C(=C2/Sc3ccccc3N2CC)S/C1=N\c1ncn[nH]1,0,0,0,0,0,19,0,
CC(C)c1cc(C(=O)OCC(=O)NC(=O)NCc2ccco2)c(O)c(C(C)C)c1,0,0,0,0,0,16,0,
Cc1[nH]c(=S)sc1Cc1ccc(Cl)c(Cl)c1,-,0,0,0,0,0,-,
CNC(C)[C@@H]1CC[C@@H](N)[C@@H](O[C@@H]2[C@H](O)[C@@H](O[C@@H]3OC[C@](C)(O)[C@H](NC)[C@H]3O)[C@H](N)C[C@@H]2N)O1 (stereo partly drawn),-,-,-,-,-,0,-,
O=c1oc2ccccc2n1CSc1nc2ccccc2s1,0,0,0,0,0,18,20,
Cc1c(/C(O)=C2\C(=O)C(=O)N(CCN(C)C)C2c2cccs2)cnn1-c1ccccc1 (stereo not drawn),0,4.6,0,0,0,19,27,
CC1=CC(=C(C#N)C#N)C=C(C)N1CCN1CCN(C(=O)Nc2ccc(Cl)c(Cl)c2)CC1,0,0,0,0,0,41,26,
Clc1cc(Cl)cc(CNC2CCC23CCCCC3)c1 (stereo not drawn),-,-,-,0,-,0,-,
COC(=O)c1sc(NC(=S)NC(=O)c2ccccc2F)nc1C,0,0,0,0,0,43,0,
Cc1ccc2nc(N3CCN(c4cccc(C)c4C)CC3)c3nnnn3c2c1,0,0,0,0,0,28,71,RORg DNA counter=0
CCOc1ncccc1C(=O)Nc1cc(S(=O)(=O)N2CCCCC2)ccc1Cl,0,0,0,0,0,23,11,
